High-throughput results as filed in PubChem BioAssay.
iPSC survival up – hiPSC single-cell survival enhancement; ATPlite luminescence; 100% = ROCK inhibitor wells, 0% = DMSO; survival enhancement, % at 20 µM; 360,000 compounds, 0.044% hits; in the data active = survival enhancement above about 18%;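 also: cells exposed to compounds for 16 hours before the ATP read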
DAGLB inh – blocks human DAGLB lipase activity | Q8NCG7 | HEK293T DAGLB membrane lysate, EnzChek fluorogenic substrate | inhibition, % at 5.17 µM | 340,000 compounds, 0.059% hits; in the data active = inhibition above about 34%;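 also: 0% = enzyme with vehicle and 100% = wells lacking enzyme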
FAS TE block – inhibitors of human fatty acid synthase thioesterase domain; recombinant FAS-TE, OMFH fluorogenic substrate, fluorescence endpoint; inhibition, % at 15 µM; 360,000 compounds, 0.67% hits;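 active = compounds whose normalised, plate-corrected inhibition of enzyme fluorescence in the single-dose primary screen is 50% or more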;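 also: 0% = DMSO with enzyme and 100% = substrate without enzyme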
MT1-MMP act inh – inhibitors of human MT1-MMP activation | HT1080 RFP-PRO-GFP cells, GFP/RFP ratio fluorescence, overnight; percent of plate control window, DMSO zero | P50281 | AID 651647 | 360,000 compounds, 0.061% hits | GFP/RFP ratio change, % at 20 µM;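 active = GFP/RFP ratio change of at least 30% with cell ATP level not reduced by more than half and red fluorescence within 50% of control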
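Compound: 20 µM single dose, 1% DMSO / System: HT1080 RFP-PRO-GFP cells / Controls: DMSO and RFP-L50D-GFP cell wells / Read-out basis: GFP/RFP fluorescence ratio / Schedule: overnight compound exposure at 37 °C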
SKN-1 block – blocks SKN-1 activity in C. elegans | AID 624304 | 360,000 compounds, 0.49% hits | inhibition, % at 21.8 µM | C. elegans VP596 Pgst-4::GFP/RFP ratio, acrylamide-induced, 24 h;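 active = interference check ratio from 0.5 to 1.5 plus GFP to RFP signal ratio inhibition reaching or exceeding a fixed threshold, cut at about 30% in these data, passing the limit was not always enough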
An asterisk follows results filed as active; / = no result shown. This is a sample that favours compounds with a hit; in the whole collection about 1.3% have one here.

SMILES | iPSC survival up | DAGLB inh | FAS TE block | MT1-MMP act inh | SKN-1 block
COc1cccc(C2Nc3ccc4ccccc4c3C3=C2C(=O)CC(C)(C)C3)c1OCC(=O)O (centres undefined) | -1 | 2 | -4 | -3 | 35*
CCN1C(=O)[C@H]2[C@@H](c3ccc(-c4ccc(Cl)c(Cl)c4)cc3)N[C@@](CC(C)C)(C(=O)OC)[C@H]2C1=O | -1 | -1 | 42 | -1 | 25
c1ccc(-c2ccc3ccccc3n2)cc1 | 1 | -6 | 6 | 1 | 24
O=[N+]([O-])c1ccc(OCc2cnc(Cl)s2)cc1 | 1 | -3 | 10 | 0 | 54*
CCOc1ccc(-c2cnc3ccccc3n2)cc1 | -1 | -5 | 6 | -2 | 35*
O=C(CN1c2ccccc2Sc2ccccc21)N/N=C/c1ccccc1 | 0 | 3 | 33 | 1 | 27
CC(=O)NCCNc1nc2cc(-c3cnn(CCC(C)C)c3)sc2c(=O)n1C | 2 | / | 3 | 18 | 14
COc1c(Cl)cnn(-c2ccc(C)cc2)c1=O | 27* | 2 | -8 | -2 | -6
Cc1c(Cl)cccc1N=c1c([N+](=O)[O-])nn(-c2ccccc2)n1O | 6 | 0 | -3 | 6 | 52*
O=C(NC1CCCC1)C1c2ccccc2OCC(=O)N1CCc1ccccc1 (centres undefined) | 1 | / | -4 | 1 | 5
O=C(/C=C/Nc1ccccc1)c1ccccc1 | -4 | -7 | 0 | -5 | 36*
COc1ccc(N=Cc2ccccc2O)cc1 | 0 | 0 | -6 | 3 | -3
O=C(O)c1cc(C(=O)C2CC2)c[nH]1 | 23* | 0 | -6 | 2 | -5
CCCCOCCCNC(=O)C[C@@H]1C[C@@]2(C(=O)OC)CCCCC=C2N(Cc2ccccc2)C1=O | 1 | / | -1 | 3 | 18
COC(=O)CS(=O)(=O)c1nnc([C@H](Cc2ccccc2)NC(=O)OC(C)(C)C)o1 | -4 | 2 | 39 | -1 | 12
CCOc1cc(/C=N/Nc2nc(Nc3ccccc3)nc(N3CCCCC3)n2)ccc1OCC(=O)O | 1 | -2 | 2 | 3 | 3
COC(=O)c1ccc(C#Cc2ccccc2)o1 | 2 | -6 | 21 | 1 | 37*
CCCCCC(=O)N1C[C@H](O)[C@@H](n2cc(COC(=O)c3ccccc3)nn2)C[C@@H]1c1ccc(Cl)cc1 | 0 | 1 | 12 | -1 | 6
Cc1cc(N2CCCC2)ccc1/C=C1\NC(=S)N(C)C1=O | 1 | -45 | -5 | -93 | 43*
Cn1cccc1/C=C1\SC(=S)N(NC(=O)c2cccc(Cl)c2)C1=O | 2 | -6 | 1 | -8 | 38*
CN(C)c1ccc2nc3ccc(=[N+](C)C)cc-3sc2c1 | -2 | 1 | -2 | -9 | 37*
CCOC(=O)C1=C(CSc2nc(-c3ccccc3)ccc2C#N)OC(N)=C(C#N)C1c1ccc(OC)cc1 (centres undefined) | -2 | -1 | 12 | -42 | 43*
CC(=O)Nc1ccc2c(c1Br)Cc1ccccc1-2 | 1 | -1 | 11 | 3 | 44*
O=[N+]([O-])c1ccc(COc2ccc(CN3CCCC3)cc2)cc1 | -3 | -1 | -1 | / | 60*
COc1cc(OC)cc(C2=Cc3ccc(OC)cc3C(CC(C)=O)N2c2ccc(C#CCCO)cc2)c1 (centres undefined) | 0 | / | 11 | 2 | 23
SMILES | iPSC survival up | DAGLB inh | FAS TE block | MT1-MMP act inh | SKN-1 block
N/C(=N\OC(=O)c1ccc(Cl)cc1Cl)c1ccc(Cl)cc1 | -2 | 0 | 3 | / | -14
c1ccc(-n2nnc(-c3nccs3)n2)cc1 | 0 | 3 | -8 | -2 | 36*
Fc1ccc(-c2nnc(Cc3ccc(Cl)cc3)o2)cc1 | -1 | -5 | 15 | 4 | 44*
Fc1ccc(-c2cc3nc4c(c(N5CCOCC5)n3n2)CCCC4)cc1 | -1 | -4 | 21 | -6 | 15
CCOc1cc(C(N)=O)cc(Br)c1OC | 1 | -2 | -3 | -6 | 44*
O=C(c1cnn2c(C(F)(F)F)cc(-c3ccco3)nc12)N1CCCc2ccccc21 | -2 | 4 | 0 | 9 | 37*
CC(=O)c1ccc(-n2nncc2-c2ccc([N+](=O)[O-])cc2)cc1 | 0 | 1 | 10 | -2 | 59*
Clc1ccc(Nc2ccc(-n3ccnc3)nn2)cc1Cl | -2 | 1 | 21 | -5 | 37*
CCOc1ccc(-n2c(C)nc3cc(C(=O)NCc4ccco4)ccc32)cc1 | 6 | -1 | 0 | 3 | 19
CC(=O)Nc1cc(-c2ccccc2)cn2c(-c3ccc(F)cc3)cnc12 | 0 | / | 0 | -4 | 7
C(=N\N=C\c1cccs1)/c1cccs1 | -1 | -3 | 2 | -6 | 74*
COc1ccc2oc(/C=C/N(C)C)c(C(=O)c3ccc(Cl)cc3)c2c1 | 0 | 10 | 12 | 7 | -8
O=c1c2ccccc2nc(SCc2ccccc2)n1Cc1ccco1 | 4 | -10 | 26 | -3 | 6
COc1ccccc1NS(=O)(=O)c1cc(NC(=O)c2cc(F)c(F)c(F)c2F)ccc1N1CCOCC1 | -3 | -2 | 39 | 2 | 4
O=C(NCCC1=CCCCC1)NC1CCCCC1 | -2 | -4 | -4 | -3 | 55*
FCCCOc1ccc(-c2nccc(-c3ccccn3)n2)cc1 | 0 | -15 | 16 | -1 | 66*
COCCn1cc(C(=O)NCc2cccs2)c2c3ccccc3n(C)c2c1=O | 1 | 1 | 1 | 0 | 41*
Cc1cc(CNC[C@H]2O[C@@H](n3ccc(=O)[nH]c3=O)[C@H](O)[C@@H]2O)no1 | 2 | / | -6 | 4 | -12
CC(C)(C)SCCNC(=O)/C=C/c1ccc([N+](=O)[O-])cc1 | 1 | -3 | 16 | -1 | 4
O=S1(=O)C=C(Oc2ccc3ccccc3c2)c2ccccc21 | -1 | 0 | 17 | 0 | 37*
O=C(CSc1nnc(COc2ccc(Cl)cc2)o1)NC1CC2CCC1C2 (centres undefined) | 1 | -1 | 1 | 0 | 39*
Cc1nccc(-c2sc(-c3cccs3)nc2C)n1 | -1 | -4 | 0 | -1 | 39*
COC(=O)c1ccc2nc(-c3ccc(C)cc3)c(Cc3cccc(F)c3)n2c1 | 0 | / | 28 | -7 | 41*
Cc1ccsc1C(=O)OCC(=O)NCCNC(=O)COC(=O)c1sccc1C | 0 | 3 | -5 | -6 | -6
